Hits are enriched below; roughly 3.9% of the tested compounds scored in any of these assays.
CHRM1 PAM: potentiates human M1 receptor response to acetylcholine; CHO-K1 hM1, Fluo-8 calcium fluorescence, ACh EC20; 0% = ACh EC20, 100% = maximal ACh; activation, % at 3 µM; P11229; 360,000 compounds, 0.088% hits; in the data active = activation above about 19%, passing the limit was not always enough
M1 ag: human M1 muscarinic receptor agonism; CHO-K1 hM1, Fluo-8 calcium fluorescence, agonist mode; 0% DMSO, 100% acetylcholine EC100; activation, % at 3 µM; 360,000 compounds, 0.33% hits;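 active = activation above the run's mean compound activation plus 3 SD, cut at about 16% in these data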;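 also: peak over basal fluorescence ratio within a 140 s kinetic read after compound addition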
TAAR1 antagonist: human TAAR1 antagonism | Q96RJ0 | CHO RD-HGA16 TAAR1, Fluo-8 calcium fluorescence, antagonist | inhibition, % at 3 µM | 360,000 compounds, 1.5% hits;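 active = inhibition above a per-plate cutoff, the mean inhibition of test compounds on that plate plus 3 SD, cut at about 49% in these data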;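 also: 0% = DMSO plus EC80 beta-PEA response and 100% = DMSO alone without agonist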
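Test system: CHO RD-HGA16 cells bearing hTAAR1 | Reagent: β-PEA, EC80 | Compound dosing: 3 µM, single point | Schedule: Dye loading 75 min at 37 °C, then 30 min room temperature | Signal: Calcium fluorescence with Fluo-8 | Evaluation: Percent inhibition of PEA-evoked calcium signal, max/basal emission ratio | Control set: DMSO-only wells and EC80 β-PEA-stimulated wells | Repeats: Singlicate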
CHRM1 antagonist: antagonists of human M1 muscarinic receptor | inhibition, % at 3 µM | CHO-K1 hM1, Fluo-8 calcium fluorescence, ACh EC80 antagonist | 360,000 compounds, 1.3% hits;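 active = percent inhibition above its own plate's cutoff, namely the mean of that plate's compound wells plus 3 SD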;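 also: peak over basal fluorescence ratio during 140 s after agonist addition; 0% = ACh EC80 plus DMSO and 100% = DMSO alone without agonist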
TAAR1 ag: human TAAR1 agonism | 360,000 compounds, 0.99% hits | CHO RD-HGA16 TAAR1, Fluo-8 calcium fluorescence; vehicle wells 0%, saturating PEA agonist 100% | activation, % at 3 µM;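 active = activation above the mean activation of all test compounds in the run plus 3 SD, cut at about 38% in these data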
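Test system: RD-HGA16 (CHO) cells co-expressing Gα16 and hTAAR1 / Benchmarks: DMSO vehicle as 0%, PEA at EC100 as 100% / Repeats: no replicates (n 1) / Measure: % activation from peak over basal fluorescence ratio, DMSO-to-PEA scaled / Timing: 17-24 h plating, Fluo-8 75 min 37 °C, 30 min RT / Technique: kinetic Fluo-8 calcium fluorescence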
m5-HT2A agonist: activates the mouse 5-HT2A serotonin receptor | CHO-K1 mHTR2A beta-arrestin complementation, luminescence; percent of 30 µM serotonin response | 360,000 compounds, 0.66% hits | AID 624169 | activation, % at 7.6 µM | P35363;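 active = activation above a run cutoff, the mean activation of all tested compounds plus 3 SD, cut at about 14% in these data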;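 also: 0% = plate median of compound wells and 100% = 30 µM serotonin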
Target sequence (P35363 whole entry, looked up): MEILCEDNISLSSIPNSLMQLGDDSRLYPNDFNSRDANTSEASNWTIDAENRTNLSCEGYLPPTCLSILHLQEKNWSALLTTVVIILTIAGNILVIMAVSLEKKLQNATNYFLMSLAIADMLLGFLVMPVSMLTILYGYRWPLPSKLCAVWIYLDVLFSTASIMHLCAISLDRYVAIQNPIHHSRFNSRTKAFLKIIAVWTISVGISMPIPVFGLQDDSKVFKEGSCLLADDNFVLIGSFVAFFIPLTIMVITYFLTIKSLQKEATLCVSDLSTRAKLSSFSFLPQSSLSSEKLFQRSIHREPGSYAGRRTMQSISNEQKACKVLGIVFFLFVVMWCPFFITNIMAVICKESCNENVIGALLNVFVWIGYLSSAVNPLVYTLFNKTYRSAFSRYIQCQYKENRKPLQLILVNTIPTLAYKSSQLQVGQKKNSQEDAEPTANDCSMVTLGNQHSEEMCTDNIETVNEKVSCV
The depositor's hits bear a star; · = not tested or not shown.

SMILES | CHRM1 PAM | M1 ag | TAAR1 antagonist | CHRM1 antagonist | TAAR1 ag | m5-HT2A agonist
COc1ccc(NC(=O)/C(=C/c2cccnc2)NC(=O)c2cccs2)cc1 | 0.4 | -3.4 | -7.3 | -0.6 | 1.2 | 7.1
CCCCNc1c(-c2ccc(Sc3ccc(OC)cc3)cc2)nc2cc(C)ccn12 | -15.5 | -9.6 | 24.0 | 25.5 | 5.6 | -15.9
CC1(C(O)(C#CC[N+]2(C)CCCCC2)c2ccccc2)CCCC1 (stereo not drawn) | -31.7 | -13.4 | -6.7 | 71.8* | 10.8 | 3.6
COC(=O)c1ccc2c(=O)n(CCN3CCOCC3)c(SCC(=O)C(C)(C)C)nc2c1 | 0.0 | -2.1 | 5.6 | 9.0 | 0.5 | 0.2
CC(C)CCNc1ncnc2c1nnn2Cc1ccccc1Cl | 5.2 | -6.5 | 20.9 | -4.5 | 40.1* | 4.6
Clc1ccc(N=c2ssnc2Cl)cc1 | 2.3 | 11.6 | 18.0 | 1.7 | 45.6* | 1.3
O=C(CNC(=O)c1ccco1)N=Nc1c(O)[nH]c2ccc(Br)cc12 | 4.7 | 0.2 | -26.2 | 2.5 | 38.3* | -0.4
COc1cccc(OCCCCN2CCCCC2)c1 | -10.6 | -8.6 | 3.5 | 8.4 | 17.1 | -3.3
CNCCC=C1c2ccccc2C=Cc2ccccc21 | -25.1 | -3.9 | 4.9 | 98.0* | 8.8 | -2.0
CC(=O)c1ccc(NC(=O)CSc2ccc(-c3sc(C)nc3C)nn2)cc1 | -3.0 | 1.2 | 63.5* | 3.8 | 12.6 | -3.2
O=C(NC1CCCC1)C(c1ccsc1)N(Cc1ccccc1)C(=O)Cc1cccs1 (stereo not drawn) | -9.0 | -4.2 | 51.8* | 14.8 | 6.4 | -6.4
O=S(=O)(Nc1cccc(S(=O)(=O)N2CCCCCC2)c1)c1ccc(F)cc1F | 2.7 | 1.0 | -11.4 | -1.4 | 9.7 | -3.2
Cc1cc(Cl)c(OCCOCCN2CCCCC2)c(Br)c1 | -13.2 | -10.9 | 4.5 | 4.7 | 2.9 | -1.1
CCOc1ccccc1N(CC(=O)N1CCC(C)CC1)S(=O)(=O)c1ccc(C)cc1 | -15.8 | -6.8 | -1.3 | 31.8* | -2.9 | -1.9
COc1cc(CN2CCNC(=O)C2CC(=O)N2CCCN(C(C)=O)CC2)cc(OC)c1 (stereo not drawn) | 9.9 | -0.6 | -11.3 | -2.9 | 0.1 | 2.5
COc1ccc2[nH]cc(CCNC(=O)COc3cc(C)cc4oc(=O)cc(C)c34)c2c1 | -23.6 | -1.5 | 38.6 | 31.1* | 5.5 | -3.0
CCC(O)c1cc2c(cc1NC(=O)c1ccc(C)cc1)OCCO2 (stereo not drawn) | -14.3 | -3.0 | -1.8 | 26.3* | 13.2 | 13.4
CCOC(=O)N1CCC(N2CCN(c3cc(C)ccc3C)CC2)CC1 | -11.8 | 4.1 | 7.2 | 51.4* | 6.9 | -4.4
COc1ccccc1C1(O)CCN(CC(=O)Nc2nc(-c3ccccc3)cs2)CC1 | -4.1 | -3.7 | 53.0* | 6.3 | 6.0 | -2.7
O=[N+]([O-])c1ccc(C2=NN(c3ccccc3)C(c3ccco3)C2)cc1 (stereo not drawn) | -21.8 | 77.7* | 61.3* | 71.0* | 88.8* | -1.5
Cc1ccc(O)c(-c2cc(-c3ccccc3[N+](=O)[O-])[nH]n2)c1 | -3.8 | -4.2 | 56.9* | 6.2 | 8.8 | -0.9
Cc1ccc(S(=O)(=O)NC(=O)c2ccccc2C)cc1 | 13.3 | -1.7 | 10.8 | -14.2 | 0.2 | -0.6
COc1ccc(CC(=O)OCC(=O)Nc2cccnc2Cl)cc1OC | 0.6 | 6.3 | 4.0 | 34.7* | 0.3 | -2.6
COC(=O)[C@@H](c1ccccc1)N(C)S(=O)(=O)c1cccc(S(=O)(=O)N(C)[C@@H](C(=O)OC)c2ccccc2)c1 | -5.1 | -3.8 | 22.1 | 15.5 | 9.2 | -5.3
CC(Oc1ccccc1C(N)=O)C(=O)Nc1ccc(S(=O)(=O)N2CCCC2)cc1 (stereo not drawn) | -24.1 | -7.5 | -14.8 | 59.0* | 4.1 | 2.6
SMILES | CHRM1 PAM | M1 ag | TAAR1 antagonist | CHRM1 antagonist | TAAR1 ag | m5-HT2A agonist
CCCC(=O)N(Cc1cc(=O)[nH]c2ccccc12)c1ccc(C)cc1C | -3.7 | 3.2 | 3.2 | 8.2 | 14.0 | -0.7
CN1CCN(c2ccc(C(F)(F)F)cc2NC(=O)Nc2ccccc2)CC1 | 0.3 | -1.1 | 28.8 | 6.4 | 52.5* | -1.9
COCCNC(=O)C(c1ccc(F)cc1)N(Cc1cccs1)C(=O)CCC(=O)Nc1ccccn1 (stereo not drawn) | 2.5 | -2.4 | 0.9 | -2.4 | 0.4 | -3.0
Cc1cc[n+](CC(=O)c2ccc3c(c2)OCCO3)cc1 | -8.5 | -9.2 | 4.5 | 4.3 | 8.6 | 0.0
C[C@H](CO)N1C[C@H](C)[C@@H](CN(C)C(=O)C2CCCCC2)OCc2cn(nn2)CCCC1=O | 6.8 | -4.8 | -13.7 | -15.8 | 1.4 | 0.4
CC(=O)N1CCN(c2c(F)c(F)c(C(F)(F)F)c(F)c2F)CC1 | 0.3 | 2.8 | -4.6 | 13.7 | 5.8 | 10.3
CCO[C@@H]1OC(C(=O)N2CCN(Cc3ccc4c(c3)OCO4)CC2)=C[C@H](c2ccc(Br)cc2)[C@H]1CCCO | -2.5 | -6.8 | 48.8* | 8.5 | 11.7 | -13.1
Cc1oc(-c2ccccc2F)nc1CS(=O)(=O)CC(=O)NC1CCCC1 | -14.0 | -0.8 | -9.4 | 33.2* | -0.1 | -1.7
Cc1noc(C)c1C(=O)N1CCC1(C)C(=O)NS(=O)(=O)c1ccc(F)cc1F (stereo not drawn) | -1.4 | -0.6 | 5.3 | 5.4 | 0.3 | 1.3
Cc1cccc(C)c1C(=NCCN(C)C)c1ccccc1 | -24.1 | -6.4 | 5.0 | 75.0* | 14.6 | -5.6
CC1(C(=O)NCC2CCCCC2)CCN1CCc1ccccc1 (stereo not drawn) | 7.4 | -7.2 | 13.1 | -15.8 | 2.2 | -8.6
COC(C(=O)NNS(=O)(=O)c1ccc([N+](=O)[O-])cc1)c1ccccc1 (stereo not drawn) | 4.8 | -5.4 | -23.3 | 1.2 | 5.0 | 7.3
O=C(CCC1CCCC1)N[C@@H](Cc1ccc(O)cc1)C(=O)O | -4.9 | -3.9 | 1.3 | 10.6 | 14.3 | -3.2
CCOC(=O)CCNC(=O)N1CCC(CCC(=O)NCc2ccc(F)cc2)CC1 | -0.5 | -3.9 | -6.5 | -4.0 | 1.6 | 5.6
NC(=O)CCN1CCN(Cc2nc(C(c3ccccc3)c3ccccc3)no2)CC1 | -35.7 | -15.1 | 1.3 | 28.6* | 7.9 | 9.3
CC[C@H](C)Cc1cn([C@@H](CCCCNC(=O)OC(C)(C)C)C(=O)NCCCCCCCCCCC(=O)N2CCN(C(=O)OC(C)(C)C)CC2)nn1 | -28.2 | -2.3 | 62.8* | 47.8* | 14.2 | 5.9
Oc1ccccc1/C=N/Nc1nccnc1Cl | 7.5 | -4.4 | -15.4 | -12.8 | 41.5* | -3.6
